Data taken from ChEMBL document CHEMBL1142952, “Design, synthesis, and activity of 2-imidazol-1-ylpyrimidine derived inducible nitric oxide synthase dimerization inhibitors” (J Med Chem, 2007).
The source made the active and inactive calls. How the calls were made is not given here.

Columns and labels:
[1] = target: Nitric oxide synthase, inducible (Rattus norvegicus) (UniProt Q06518); test: Activity against rat cerebellum iNOS upto 1 uM
[2] = target: Nitric oxide synthase, inducible (Homo sapiens, UniProt P35228); test: Inhibition of cytokine-induced iNOS expressed in human A172 cells assessed as inhibition of NO formation; format: cell-based, A 172
BSC-1 [3] = test: Selectivity ratio, IC50 for bcNOS/IC50 for iNOS using vaccinia virus-induced system in BSC1 cells; format: cell-based; details: Homo sapiens
Procedure, shortened: (§1)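 For each compound, the IC50 against bcNOS (b/i) or ecNOS (e/i) is divided by the iNOS IC50 from the same BSC-1 vaccinia system.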

[4] = Inhibition of vaccinia virus system-induced human NOS expressed in BSC1 cells; format: cell-based; details: bsc-1
BSC-1 [5] = test: Selectivity ratio, IC50 for ecNOS/IC50 for iNOS using vaccinia virus-induced system in BSC1 cells; format: cell-based; details: Homo sapiens; procedure, shortened: as §1

Sequence of Nitric oxide synthase, inducible (Rattus norvegicus) (Q06518 whole entry): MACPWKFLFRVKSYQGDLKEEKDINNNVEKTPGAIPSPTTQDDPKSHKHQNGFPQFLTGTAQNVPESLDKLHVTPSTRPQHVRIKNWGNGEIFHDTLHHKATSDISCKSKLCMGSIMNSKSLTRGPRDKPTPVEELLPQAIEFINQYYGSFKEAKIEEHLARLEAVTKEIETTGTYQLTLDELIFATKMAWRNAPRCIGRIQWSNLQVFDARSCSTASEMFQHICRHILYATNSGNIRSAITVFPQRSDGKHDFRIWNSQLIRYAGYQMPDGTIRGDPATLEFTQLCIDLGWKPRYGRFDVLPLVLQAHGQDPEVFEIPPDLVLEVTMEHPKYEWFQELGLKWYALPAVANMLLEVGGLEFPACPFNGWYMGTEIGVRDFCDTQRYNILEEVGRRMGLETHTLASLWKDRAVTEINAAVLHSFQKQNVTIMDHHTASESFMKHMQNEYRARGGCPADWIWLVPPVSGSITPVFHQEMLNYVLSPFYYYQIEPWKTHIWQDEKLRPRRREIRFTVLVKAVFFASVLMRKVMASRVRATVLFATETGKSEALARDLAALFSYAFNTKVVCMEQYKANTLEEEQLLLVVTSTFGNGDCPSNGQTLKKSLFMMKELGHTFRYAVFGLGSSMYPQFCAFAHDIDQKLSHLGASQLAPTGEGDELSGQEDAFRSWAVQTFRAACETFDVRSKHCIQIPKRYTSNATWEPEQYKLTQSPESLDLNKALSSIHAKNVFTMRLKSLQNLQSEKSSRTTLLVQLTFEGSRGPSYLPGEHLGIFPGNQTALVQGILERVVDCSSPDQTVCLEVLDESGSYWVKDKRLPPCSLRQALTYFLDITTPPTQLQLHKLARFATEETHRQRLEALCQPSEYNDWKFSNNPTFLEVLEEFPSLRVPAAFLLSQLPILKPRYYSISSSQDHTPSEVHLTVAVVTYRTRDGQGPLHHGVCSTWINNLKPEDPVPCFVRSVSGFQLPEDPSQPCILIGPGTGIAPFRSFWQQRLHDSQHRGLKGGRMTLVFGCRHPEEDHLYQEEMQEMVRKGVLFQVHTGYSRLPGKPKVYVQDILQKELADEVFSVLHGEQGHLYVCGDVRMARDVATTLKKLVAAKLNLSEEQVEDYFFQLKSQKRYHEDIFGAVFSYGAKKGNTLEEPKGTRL
Sequence of Nitric oxide synthase, inducible (P35228 whole entry): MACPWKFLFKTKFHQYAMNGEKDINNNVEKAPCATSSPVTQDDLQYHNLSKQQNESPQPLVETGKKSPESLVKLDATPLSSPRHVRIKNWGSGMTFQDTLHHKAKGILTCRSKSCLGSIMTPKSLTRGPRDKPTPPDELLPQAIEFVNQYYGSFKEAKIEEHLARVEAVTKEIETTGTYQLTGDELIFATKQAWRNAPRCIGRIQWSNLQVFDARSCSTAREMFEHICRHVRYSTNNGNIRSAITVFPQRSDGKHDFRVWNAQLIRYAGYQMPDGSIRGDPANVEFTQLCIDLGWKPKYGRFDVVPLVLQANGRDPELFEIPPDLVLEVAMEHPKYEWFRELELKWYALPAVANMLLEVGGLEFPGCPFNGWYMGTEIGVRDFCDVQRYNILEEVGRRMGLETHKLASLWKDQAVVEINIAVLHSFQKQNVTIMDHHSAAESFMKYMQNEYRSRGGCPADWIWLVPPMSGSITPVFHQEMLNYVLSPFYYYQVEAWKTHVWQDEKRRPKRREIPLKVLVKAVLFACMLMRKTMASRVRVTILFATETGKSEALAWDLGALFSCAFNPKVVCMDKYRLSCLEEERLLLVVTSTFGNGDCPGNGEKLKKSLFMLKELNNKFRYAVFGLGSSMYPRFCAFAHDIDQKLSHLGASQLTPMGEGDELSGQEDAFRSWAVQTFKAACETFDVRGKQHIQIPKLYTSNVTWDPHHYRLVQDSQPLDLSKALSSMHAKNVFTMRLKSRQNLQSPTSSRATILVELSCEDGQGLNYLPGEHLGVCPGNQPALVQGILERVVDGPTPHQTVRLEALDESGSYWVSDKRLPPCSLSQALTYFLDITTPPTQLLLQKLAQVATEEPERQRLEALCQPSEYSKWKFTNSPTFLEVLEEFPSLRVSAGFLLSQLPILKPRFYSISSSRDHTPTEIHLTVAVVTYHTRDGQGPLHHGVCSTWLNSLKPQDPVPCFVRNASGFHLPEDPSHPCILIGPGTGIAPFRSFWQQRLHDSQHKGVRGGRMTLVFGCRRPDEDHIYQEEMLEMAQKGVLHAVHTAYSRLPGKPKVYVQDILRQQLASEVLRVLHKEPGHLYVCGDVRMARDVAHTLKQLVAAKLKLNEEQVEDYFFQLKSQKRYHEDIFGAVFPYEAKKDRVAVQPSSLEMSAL

Row | Compound | Activity [1] | IC50 [2] | Ratio IC50 (BSC-1 [3]) | IC50 [4] | Ratio IC50 (BSC-1 [5])
1 | Cc1cc(N2CCCCC2CC(=O)NCc2ccc3c(c2)OCO3)nc(-n2ccnc2)n1 (stereo not given) | inactive | 4.1 nM | 5 | 16 nM | 1200
2 | O=C(CC1CCCCN1c1cc(-n2ccnc2)nc(-n2ccnc2)n1)NCc1ccc2c(c1)OCO2 (stereo not given) | inactive | 35 nM | 13 | 515 nM | 130
3 | O=C(CC1CCCCN1c1ccnc(-n2ccnc2)n1)Nc1ccc2c(c1)OCO2 (stereo not given) | inactive | > 100 nM |  |  | 
4 | COc1ccc(CCNC(=O)CC2CCCCN2c2ccnc(-n3ccnc3)n2)cc1OC (stereo not given) | inactive | 12 nM | 1 | 680 nM | 120
5 | O=C(CC1CCCCN1c1cc(-n2ccnc2)ncn1)NCc1ccc2c(c1)OCO2 (stereo not given) | inactive | 10 nM | 19 | 100 nM | > 1000
6 | Cc1cc(N2CCNC(CC(=O)NCc3ccc4c(c3)OCO4)C2)nc(-n2ccnc2)n1 (stereo not given) | inactive | 100 nM |  | > 1000 nM | 
7 | O=C(CC1CCCCN1c1ccnc(-n2ccnc2)n1)NCc1ccc(Cl)cc1 (stereo not given) | inactive |  |  | 160 nM | 
8 | CCOC(=O)CN1CCN(c2ccnc(-n3ccnc3)n2)C(CC(=O)NCc2ccc3c(c2)OCO3)C1 (stereo not given) | inactive | 0.93 nM | 5 | 4.9 nM | 1700
9 | O=C(CC1CCCCN1c1ccnc(-n2ccnc2)n1)NCc1ccco1 (stereo not given) | inactive | 63 nM | 13 | 260 nM | 140
10 | CS(=O)(=O)Nc1ccc(CNC(=O)CC2CCCCN2c2ccnc(-n3ccnc3)n2)cc1 (stereo not given) | inactive |  |  | > 1000 nM | 
11 | Nc1ccc(CNC(=O)CC2CCCCN2c2ccnc(-n3ccnc3)n2)cc1 (stereo not given) | inactive |  |  | 850 nM | 
12 | O=C(CC1CCCCN1c1ccnc(-n2ccnc2)n1)NCc1ccc(F)cc1 (stereo not given) | inactive | 3 nM | 5 | 210 nM | 490
13 | O=C(CC1CCCCN1c1ccnc(-n2ccnc2)n1)NCc1ccc(OC(F)(F)F)cc1 (stereo not given) | inactive | 19 nM | 5 | 140 nM | 220
14 | O=C(CC1CN(C(=O)Oc2ccccc2)CCN1c1ccnc(-n2ccnc2)n1)NCc1ccc2c(c1)OCO2 (stereo not given) | inactive | 1.4 nM | 5 | 16 nM | 700
15 | O=C(CC1CCCCN1c1cccc(-n2ccnc2)c1)NCc1ccc2c(c1)OCO2 (stereo not given) | inactive | 77 nM |  |  | 
16 | N#Cc1ccc(CNC(=O)CC2CCCCN2c2ccnc(-n3ccnc3)n2)cc1 (stereo not given) | inactive |  |  | > 1000 nM | 
17 | CC(=O)N1CCN(c2cc(C)nc(-n3ccnc3)n2)CC1CC(=O)NCc1ccc2c(c1)OCO2 (stereo not given) | inactive | 8.5 nM | > 32 | 340 nM | > 320
18 | COc1cc(CNC(=O)CC2CCCCN2c2ccnc(-n3ccnc3)n2)cc(OC)c1OC (stereo not given) | inactive | > 100 nM |  |  | 
19 | O=C(CC1CN(C(=O)c2ccco2)CCN1c1ccnc(-n2ccnc2)n1)NCc1ccc2c(c1)OCO2 (stereo not given) | inactive | 0.67 nM | 6 | 48 nM | 1000
20 | CN(Cc1ccccc1)C(=O)CC1CCCCN1c1ccnc(-n2ccnc2)n1 (stereo not given) | inactive |  |  |  | 
21 | O=C(CC1COCCN1c1ccnc(-n2ccnc2)n1)NCc1ccc2c(c1)OCO2 (stereo not given) | inactive | 0.5 nM |  |  | 
22 | COc1ccc(CNC(=O)CC2CCCCN2c2ccnc(-n3ccnc3)n2)cc1 (stereo not given) | inactive |  |  | 23 nM | 
23 | COC(=O)N1CCN(c2cc(C)nc(-n3ccnc3)n2)CC1CC(=O)NCc1ccc2c(c1)OCO2 (stereo not given) | inactive | 5.4 nM | 50 | 420 nM | > 200
24 | O=C(CC1CN(C(=O)c2ccccc2)CCN1c1ccnc(-n2ccnc2)n1)NCc1ccc2c(c1)OCO2 (stereo not given) | inactive | 0.5 nM | 4 | 85 nM | 220
25 | COc1cccc(CNC(=O)CC2CCCCN2c2ccnc(-n3ccnc3)n2)c1 (stereo not given) | inactive | 3.7 nM | 4 | 230 nM | > 430
26 | CS(=O)(=O)c1ccc(CNC(=O)CC2CCCCN2c2ccnc(-n3ccnc3)n2)cc1 (stereo not given) | inactive |  |  | 940 nM | 
27 | O=C(CC1CN(C(=O)COCc2ccccc2)CCN1c1ccnc(-n2ccnc2)n1)NCc1ccc2c(c1)OCO2 (stereo not given) | inactive | 0.5 nM | 11 | 28 nM | 1220
28 | O=C(CC1CN(Cc2cccc3ccccc23)CCN1c1ccnc(-n2ccnc2)n1)NCc1ccc2c(c1)OCO2 (stereo not given) | inactive | 69 nM | 7 | 120 nM | 40

Row | Compound | Activity [1] | IC50 [2] | Ratio IC50 (BSC-1 [3]) | IC50 [4] | Ratio IC50 (BSC-1 [5])
29 | CC(C)OC(=O)N1CCN(c2ccnc(-n3ccnc3)n2)C(CC(=O)NCc2ccc3c(c2)OCO3)C1 (stereo not given) | inactive | 1 nM | 4 | 24 nM | 800
30 | O=C(CC1CCCCN1c1ccnc(-n2ccnc2)n1)NCc1ccccn1 (stereo not given) | inactive |  |  |  | 
31 | O=C(CC1CCCCN1c1cc(-c2ccccc2)nc(-n2ccnc2)n1)NCc1ccc2c(c1)OCO2 (stereo not given) | inactive | 67 nM | 4 | 450 nM | 36
32 | NS(=O)(=O)c1ccc(CNC(=O)CC2CCCCN2c2ccnc(-n3ccnc3)n2)cc1 (stereo not given) | inactive |  |  | > 330 nM | 
33 | O=C(CC1CN(C(=O)OCc2ccccc2)CCN1c1ccnc(-n2ccnc2)n1)NCc1ccc2c(c1)OCO2 (stereo not given) | inactive | 0.8 nM | 7 | 18 nM | 660
34 | O=C(CC1CN(Cc2ccco2)CCN1c1ccnc(-n2ccnc2)n1)NCc1ccc2c(c1)OCO2 (stereo not given) | inactive | 0.58 nM | 2 | 13 nM | 1100
35 | O=C(CC1CN(Cc2ccccc2)CCN1c1ccnc(-n2ccnc2)n1)NCc1ccc2c(c1)OCO2 (stereo not given) | inactive | 1 nM | 7 | 13 nM | 770
36 | O=C(CC1CCCCN1c1ccnc(-n2ccnc2)n1)NCc1ccc2c(c1)OCO2 (stereo not given) | inactive | 0.5 nM | 5 | 7 nM | 520
37 | CN(C)c1cccc2c(S(=O)(=O)N3CCN(c4ccnc(-n5ccnc5)n4)C(CC(=O)NCc4ccc5c(c4)OCO5)C3)cccc12 (stereo not given) | inactive | 1.1 nM |  |  | 
38 | O=C(CC1CCCCN1c1nccc(-n2ccnc2)n1)NCc1ccc2c(c1)OCO2 (stereo not given) | inactive | 52 nM | 6 | 220 nM | > 500
39 | O=C(CC1CCCCN1c1cc(Cl)nc(-n2ccnc2)n1)NCc1ccc2c(c1)OCO2 (stereo not given) | inactive | 0.49 nM | 5 | 9 nM | 1100
40 | COc1ccc(CCNC(=O)CC2CCCCN2c2ccnc(-n3ccnc3)n2)cc1 (stereo not given) | inactive | 3.5 nM | 8 | 42 nM | > 1000
41 | O=C(CC1CCCCCN1c1ccnc(-n2ccnc2)n1)NCc1ccc2c(c1)OCO2 (stereo not given) | inactive | 2 nM |  |  | 
42 | Cc1ccc(CNC(=O)CC2CCCCN2c2ccnc(-n3ccnc3)n2)cc1 (stereo not given) | inactive |  |  | 274 nM | 
43 | CN(C)c1ccc(CNC(=O)CC2CCCCN2c2ccnc(-n3ccnc3)n2)cc1 (stereo not given) | inactive | 66 nM | 29 | 245 nM | 86
44 | O=C(CC1CN(C(=O)Nc2ccccc2)CCN1c1ccnc(-n2ccnc2)n1)NCc1ccc2c(c1)OCO2 (stereo not given) | inactive | 0.87 nM | 3 | 25 nM | 350
45 | O=C(CC1CNCCN1c1ccnc(-n2ccnc2)n1)NCc1ccc2c(c1)OCO2 (stereo not given) | inactive | 0.55 nM | 7 | 70 nM | 1200
46 | O=C(CC1CCCCN1c1ccnc(-n2ccnc2)n1)NC(c1ccccc1)c1ccccc1 (stereo not given) | inactive |  |  |  | 
47 | COc1ccc(NC(=O)CC2CCCCN2c2ccnc(-n3ccnc3)n2)cc1OC (stereo not given) | inactive |  |  | 1800 nM | 
48 | Cc1cc(N2CCN(C(=O)C(C)C)[C@@H](CC(=O)NCc3ccc4c(c3)OCO4)C2)nc(-n2ccnc2)n1 | inactive | 300 nM |  | > 1000 nM | 
49 | Cc1cc(N2CCC[C@H]2C(=O)NCCc2ccc3c(c2)OCO3)nc(-n2ccnc2)n1 | inactive | 6400 nM |  |  | 
50 | COc1ccccc1CNC(=O)CC1CCCCN1c1ccnc(-n2ccnc2)n1 (stereo not given) | inactive |  |  | 500 nM | 
51 | O=C(CC1CCCCN1c1ccnc(-n2ccnc2)n1)NCc1ccccc1 (stereo not given) | inactive |  |  | 440 nM | 
52 | COC(=O)N1CCN(c2ccnc(-n3ccnc3)n2)[C@H](CC(=O)NCc2ccc3c(c2)OCO3)C1 | inactive | 34 nM |  | > 1000 nM | 
53 | COc1ccc(CNC(=O)CC2CCCCN2c2ccnc(-n3ccnc3)n2)cc1OC (stereo not given) | inactive |  |  | 110 nM | 
54 | CNC(=O)CC1CCCCN1c1ccnc(-n2ccnc2)n1 (stereo not given) | inactive | > 100 nM |  |  | 
55 | Cc1cc(N2CCN(S(C)(=O)=O)C(CC(=O)NCc3ccc4c(c3)OCO4)C2)nc(-n2ccnc2)n1 (stereo not given) | inactive | 12 nM |  | > 1000 nM | 
